Sampled rows, rich in hits. Any-hit rate of the full collection: about 2.4%.
Fh CTSL1 inh = blocks F. hepatica cathepsin L1 in PFM18AAP counter-screen. hit rate 0.49% among 300,000. AID 1906. recombinant F. hepatica cathepsin L1, Z-Leu-Arg-MCA fluorescence. inhibition, % at 5.96 µM;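 active = inhibition above the mean of all tested compounds plus 3 SD, set per screening campaign, cut at about 17% in these data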;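 note: 0% = plate median of test compound wells and 100% = 1 µM Z-Phe-Ala-diazomethylketone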
GASC-1 inh = human JMJD2C demethylase inhibition; GST-JMJD2C(1-420) H3K9me3 demethylation, DELFIA europium; inhibition, % at 2.35 µM; hit rate 0.069% among 330,000;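 active = more than half of a compound's replicate wells show inhibition beyond 50%, single wells judged on their own value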;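 note: signal counts dimethyl H3K9 product captured on neutravidin plate; 0% = median of DMSO wells and 100% = 0.3 times that DMSO median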
Target sequence (Q9H3R0 1-420 limits assumed): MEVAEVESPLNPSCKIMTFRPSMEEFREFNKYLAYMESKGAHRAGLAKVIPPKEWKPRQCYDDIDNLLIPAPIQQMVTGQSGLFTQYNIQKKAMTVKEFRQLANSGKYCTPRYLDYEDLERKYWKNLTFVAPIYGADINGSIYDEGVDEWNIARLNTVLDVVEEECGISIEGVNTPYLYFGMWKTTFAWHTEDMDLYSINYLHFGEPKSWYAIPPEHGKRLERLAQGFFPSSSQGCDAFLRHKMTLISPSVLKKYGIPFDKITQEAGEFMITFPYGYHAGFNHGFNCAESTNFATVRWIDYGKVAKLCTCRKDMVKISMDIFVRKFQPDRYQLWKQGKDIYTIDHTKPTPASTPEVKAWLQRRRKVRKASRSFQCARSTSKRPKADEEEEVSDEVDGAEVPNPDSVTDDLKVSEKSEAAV
PP5 primary = PP5 (human) phosphatase inhibition; purified PP5c, OMFP substrate fluorescence; inhibition, % at 6.7 µM; P53041; AID 1987; hit rate 0.18% among 320,000;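 active = inhibition above the campaign's mean inhibition across all tested compounds plus 3 SD, cut at about 9.5% in these data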;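 note: 0% = DMSO only and 100% = 100 µM cantharidin control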
pCIP destab = lowers stability of the mouse p/CIP coactivator protein. Q05BA5. F442A p/CIP-EGFP cells, EGFP fluorescence, 16 h. decrease of EGFP signal, % at 10 µM. hit rate 0.01% among 290,000;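 active = EGFP signal decrease of at least 30% at 10 µM or well 3 SD below plate mean, unless failing retest; inactive = the rest, including hits failing retest or dose response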
H9c2 protect = myocardial damage modulation in H9c2 cells; H9c2 cardiomyocytes, H2O2 injury protection, ATPLite, 2 h; protection from H2O2 cell death, % at 20 µM; hit rate 0.63% among 360,000; AID 588492;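 active = compounds giving at least 50% protection of heart cells from peroxide-induced death in the single-dose screen, raw or plate-pattern-corrected value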;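 note: 0% = DMSO wells with peroxide and 100% = DMSO wells without peroxide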
T cruzi repl = T. cruzi replication inhibition | T. cruzi beta-gal in NIH3T3, luminescence, 90 h | inhibition, % (no concentration beside the values) | hit rate 1.4% among 300,000 | AID 1885;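 active = mean inhibition across valid replicates above about 55%, limit read from the data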;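 note: signal also drops with host cell toxicity which is not excluded here; 0% = plate median of DMSO wells and 100% = zero luminescence signal; higher percent means less beta-gal luminescence so fewer parasites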
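System – NIH/3T3 host cells with β-galactosidase reporter T. cruzi · Doses – single 50 nL compound addition per well in DMSO · Reagent – 5000 T. cruzi trypomastigotes/well · Medium – Low-serum DMEM with 2% FBS · Timing – ≥90 h infection period, 3 h prior cell attachment · Evaluation – parasite load inhibition, % · Technique – GalScreen luminescence, 60 min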
Numbers without * were called inactive; x = no result shown.

SMILES | Fh CTSL1 inh | GASC-1 inh | PP5 primary | pCIP destab | H9c2 protect | T cruzi repl
Cc1ccc2nc(N(CCCN(C)C)C(=O)c3ccc(Br)s3)sc2c1 | -1 | -8 | 0 | -14 | 3 | 62*
Cc1c(C(=O)OCC(C)(C)CN(C)C)oc2ccccc12 | -5 | 4 | 1 | -3 | 2 | 8
N=c1c(S(=O)(=O)c2ccccc2)cc2c(=O)n3ccccc3nc2n1Cc1ccco1 | 1 | 5 | 4 | -4 | -4 | 16
CCOc1ccc(OCCCCN2CCCC2)cc1 | -1 | -14 | 0 | -10 | 4 | 28
CC(C)(C)c1ccc(S(=O)(=O)N2CCC(c3nc4ccc(Cl)cc4[nH]3)CC2)cc1 | 2 | 18 | 6 | -10 | -8 | 55*
COc1ccc(OCC(=O)NNC(=S)NC(=O)c2ccc(Br)o2)cc1 | 1 | -16 | 0 | -6 | 3 | -19
CCCn1nc(C(=O)Nc2cc(OCC)c(N3CCOCC3)cc2OCC)c2ccccc2c1=O | x | x | x | x | 56* | x
Cc1[nH]c(N=Nc2ccccc2)nc1N=Nc1ccccc1 | 4 | 12 | 3 | -6 | 36 | 65*
CC1CCCCC1NC(=O)COC(=O)c1c2c(nc3ccccc13)/C(=C\c1ccco1)CC2 (configuration not stated) | x | x | x | x | 3 | x
CCN(Cc1ccccc1)S(=O)(=O)c1ccc(C(=O)Nc2nnc(-c3ccccc3OC)o2)cc1 | 2 | 15 | -2 | 3 | 46 | 62*
Cn1c(=O)n(CCc2ccccc2)c(=O)c2c1nc1n2CCCN1CCc1ccccc1 | 2 | -7 | 3 | 2 | 106* | 53
Cc1cc(C(=O)c2ccccc2)c(NC(=O)CCl)s1 | 18* | 6 | 4 | 5 | -6 | 10
O=C(CNC(=O)C1CCCCC1)OCC(=O)c1ccc(Br)cc1 | x | 14 | x | 10 | 0 | -3
COc1cc(C(c2oc(CO)cc(=O)c2O)c2oc(CO)cc(=O)c2O)cc(OC)c1OC | 51* | -1 | 2 | -2 | -2 | -7
CC[n+]1c(/C=C/N(C)c2ccccc2)oc2ccccc21 | 4 | 0 | 1 | -86 | -6 | 78*
COc1ccc(CNC(=O)CN2C(=O)COc3ccc(S(=O)(=O)N4CCC(C)CC4)cc32)cc1 | 0 | 1 | 1 | -6 | 10 | -1
CCOC(=O)N1CCC(n2c(SCC(=O)Nc3ccccc3OC)nc3ccccc3c2=O)CC1 | 1 | -6 | 7 | -2 | 18 | 56*
COc1ccc([N+](=O)[O-])cc1NC1CCN(C(=O)c2cccs2)CC1 | -1 | 5 | -1 | -23 | 6 | -3
Cc1nn(Cc2ccc(Cl)cc2Cl)c(Cl)c1/C=N/NC(=O)CNc1cccc(C(F)(F)F)c1 | 0 | -6 | 1 | -3 | x | 71*
COc1ccc(/C=N/NC(=O)c2nc(-c3ccccc3)n(-c3ccccc3)n2)c(O)c1 | -1 | -21 | 0 | -6 | 61* | 17
N#Cc1ncc(Cc2ccccc2)nc1C#N | 6 | -9 | -3 | -25 | 10 | 24
Cc1cc(NC(=O)c2cnn3c(C(F)(F)F)cc(-c4ccccc4)nc23)no1 | 7 | 4 | 1 | -36 | 93* | 38
O=C(COC(=O)c1c2c(nc3ccccc13)/C(=C/c1cccc([N+](=O)[O-])c1)CCC2)NC1CCS(=O)(=O)C1 (configuration not stated) | 4 | -18 | 2 | -3 | 59* | 46
CN(Cc1ccc(Cl)cc1Cl)C(=O)C1CSC2(C)CCC(=O)N12 (configuration not stated) | x | x | x | x | -3 | x
COc1ccccc1NC(=O)CSc1nnc(C)s1 | x | -11 | x | 0 | 11 | -8
SMILES | Fh CTSL1 inh | GASC-1 inh | PP5 primary | pCIP destab | H9c2 protect | T cruzi repl
COc1ccc(NC(=O)CSc2nc3ccsc3c(=O)n2CCC(=O)O)cc1 | x | x | x | x | -2 | x
Cc1ccc2nsnc2c1S(=O)(=O)N(Cc1ccco1)Cc1cc2ccc(C)c(C)c2[nH]c1=O | x | x | x | -6 | 27 | x
O=c1c2c([N+](=O)[O-])cc([N+](=O)[O-])cc2sn1Cc1ccccc1 | 0 | 1 | -1 | -8 | -19 | 57*
Nc1ccc(-c2nc3c(ccc4ccccc43)[nH]2)cc1 | 3 | 0 | 4 | 1 | -2 | 47
CCn1c(N2CCN(C(=O)C34CC5CC(CC(C5)C3)C4)CC2)nc2ccccc21 | -5 | -8 | 2 | -11 | 9 | 18
COc1ccc(/C=C(\C#N)C(=O)c2c(C)[nH]c3ccccc23)cc1OC | 2 | 24 | 0 | -11 | 54* | -5
COc1ccc(OC)c(C(=O)NC(CC(N)=O)c2ccc(N3CCN(c4ccc(F)cc4)CC3)c([N+](=O)[O-])c2)c1 (configuration not stated) | -1 | 2 | 1 | -4 | 5 | 13
CN(C)C(=O)c1cc(C(=O)c2ccc(F)cc2C(F)(F)F)c[nH]1 | -2 | -22 | 2 | -11 | -12 | 1
CCC(C)(C)n1nnnc1C(c1cccc(C#N)c1)N1CCN(c2cc(C)ccc2C)CC1 (configuration not stated) | -1 | 21 | 2 | -15 | 4 | 61*
COc1ccc2oc(C(=O)Nc3ccc(S(=O)(=O)N(C)C4CCN(C)CC4)cc3)c(C)c2c1 | 3 | -6 | -2 | -15 | -23 | 60*
O=C(N/N=C/c1sc(N2CCOCC2)nc1-c1ccccc1)c1cccc(S(=O)(=O)N2CCCC2)c1 | 4 | -2 | 2 | -26 | 24 | 77*
CCCC1NC(=O)c2cccnc2-n2c1nc1ccc(C)cc1c2=O (configuration not stated) | x | x | x | x | 7 | x
NC(N)=N/N=C/c1ccc(Cl)cc1Cl | 2 | -5 | 0 | 1 | 0 | 62*
OC(C1=CC(=Cc2ccncc2)c2ccccc21)c1ccncc1 (configuration not stated) | x | x | x | x | -10 | x
CCOC(=O)Cc1ccc(NCc2ccc(Cl)cc2)cc1 | 4 | 1 | -3 | 11 | -11 | 56*
Cc1ccc(NC(=O)CN(C)C(=O)COC(=O)c2nc3nccc(C)n3n2)cc1 | x | -2 | 5 | x | 4 | x
O=c1cc(CSc2nc3ccccc3c(=O)[nH]2)c2ccc(O)cc2o1 | x | -37 | x | 4 | 94* | -50
CCOC(=O)c1c(C)oc2ccc(O)c(CN(C)C)c12 | -4 | 24 | -1 | -5 | 4 | 4
COc1ccc(/C=C/C(=O)NCC(=O)N/N=C/c2cc(Br)ccc2OC)cc1 | 3 | -14 | 4 | -5 | 4 | 7
COc1ccc(S(=O)(=O)N(CC(=O)NCc2ccncc2)c2cc(C)cc(C)c2)cc1OC | -4 | -2 | 0 | 0 | 10 | -1
